Data: ChEMBL document CHEMBL5058577, “EUbOPEN Chemogenomics Library 2 (Multiplex)” (2022)

System: HEK-293T
Experiment: Multiplex assay against HEK293T
Assay type: toxicity, cell-based
Conditions: human
Method in brief: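 Per cents of healthy-nucleus cells form the tubulin, mitochondrial-mass and membrane-permeability phenotype values. Live cells were stained at seeding with Hoechst33342, BioTracker Green Microtubule Cytoskeleton Dye, MitoTracker Red and Annexin V Alexa Fluor 680. After compound addition they were imaged on a CQ1 microscope at 37°C and 5% CO2, and CellPathfinder machine-learning gating split them into Hoechst high-intensity objects or normal cells, normal cells into healthy, pyknosed or fragmented nuclei, and pyknosed cells into mitotic or apoptotic.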

[1] = 12 h, 1 µM, compound concentration 1 uM, replicate 1
[2] = 12 h, 1 µM, compound concentration 1 uM, replicate 2
[3] = 12 h, 10 µM, compound concentration 10 uM, replicate 1
[4] = 12 h, 10 µM, compound concentration 10 uM, replicate 2
[5] = 24 h, 1 µM, compound concentration 1 uM, replicate 1
[6] = 24 h, 1 µM, compound concentration 1 uM, replicate 2
[7] = 24 h, 10 µM, compound concentration 10 uM, replicate 1
[8] = 24 h, 10 µM, compound concentration 10 uM, replicate 2
[9] = 48 h, 1 µM, compound concentration 1 uM, replicate 1
[10] = 48 h, 1 µM, compound concentration 1 uM, replicate 2
[11] = 48 h, 10 µM, compound concentration 10 uM, replicate 1
[12] = 48 h, 10 µM, compound concentration 10 uM, replicate 2

## CC(C)COc1ccc(CNC(=O)N(Cc2ccc(F)cc2)C2CCN(C)CC2)cc1 [PIMAVANSERIN]
[1]
  Population Apoptotic (%): 39%
  Population Fragmented Nuclei (%): 5%
  Population Healthy Nuclei (%): 82%
  Population Hoechst High Intensity Objects (%): 6%
  Population Membrane Permeable-Phenotype (%): 0%
  Population Mitochondria Different-Phenotype (%): 50%
  Population Mitotic Cells (%): 60%
  Population Normal (%): 93%
  Population Pyknosed Nuclei (%): 11%
  Population Tubulin-Different-Phenotype (%): 49%
  Total Cell Count: 430
[2]
  Population Apoptotic (%): 54%
  Population Fragmented Nuclei (%): 7%
  Population Healthy Nuclei (%): 74%
  Population Hoechst High Intensity Objects (%): 11%
  Population Mitochondria Different-Phenotype (%): 68%
  Population Mitotic Cells (%): 46%
  Population Normal (%): 88%
  Population Pyknosed Nuclei (%): 18%
  Population Tubulin-Different-Phenotype (%): 35%
  Total Cell Count: 311
[3]
  Population Apoptotic (%): 62%
  Population Fragmented Nuclei (%): 10%
  Population Healthy Nuclei (%): 60%
  Population Hoechst High Intensity Objects (%): 19%
  Population Membrane Permeable-Phenotype (%): 0%
  Population Mitochondria Different-Phenotype (%): 89%
  Population Mitotic Cells (%): 37%
  Population Normal (%): 80%
  Population Pyknosed Nuclei (%): 28%
  Population Tubulin-Different-Phenotype (%): 81%
  Total Cell Count: 285
[4]
  Population Apoptotic (%): 79%
  Population Fragmented Nuclei (%): 7%
  Population Healthy Nuclei (%): 64%
  Population Hoechst High Intensity Objects (%): 25%
  Population Mitochondria Different-Phenotype (%): 87%
  Population Mitotic Cells (%): 20%
  Population Normal (%): 74%
  Population Pyknosed Nuclei (%): 27%
  Population Tubulin-Different-Phenotype (%): 66%
  Total Cell Count: 237
[5]
  Population Apoptotic (%): 33%
  Population Fragmented Nuclei (%): 9%
  Population Healthy Nuclei (%): 77%
  Population Hoechst High Intensity Objects (%): 6%
  Population Membrane Permeable-Phenotype (%): 2%
  Population Mitochondria Different-Phenotype (%): 42%
  Population Mitotic Cells (%): 66%
  Population Normal (%): 93%
  Population Pyknosed Nuclei (%): 13%
  Population Tubulin-Different-Phenotype (%): 40%
  Total Cell Count: 553
[6]
  Population Apoptotic (%): 48%
  Population Fragmented Nuclei (%): 4%
  Population Healthy Nuclei (%): 82%
  Population Hoechst High Intensity Objects (%): 8%
  Population Membrane Permeable-Phenotype (%): 0%
  Population Mitochondria Different-Phenotype (%): 55%
  Population Mitotic Cells (%): 51%
  Population Normal (%): 91%
  Population Pyknosed Nuclei (%): 12%
  Population Tubulin-Different-Phenotype (%): 30%
  Total Cell Count: 394
[7]
  Population Apoptotic (%): 81%
  Population Fragmented Nuclei (%): 10%
  Population Healthy Nuclei (%): 57%
  Population Hoechst High Intensity Objects (%): 27%
  Population Membrane Permeable-Phenotype (%): 0%
  Population Mitochondria Different-Phenotype (%): 94%
  Population Mitotic Cells (%): 18%
  Population Normal (%): 72%
  Population Pyknosed Nuclei (%): 31%
  Population Tubulin-Different-Phenotype (%): 77%
  Total Cell Count: 285
[8]
  Population Apoptotic (%): 84%
  Population Fragmented Nuclei (%): 12%
  Population Healthy Nuclei (%): 54%
  Population Hoechst High Intensity Objects (%): 34%
  Population Mitochondria Different-Phenotype (%): 100%
  Population Mitotic Cells (%): 15%
  Population Normal (%): 65%
  Population Pyknosed Nuclei (%): 32%
  Population Tubulin-Different-Phenotype (%): 69%
  Total Cell Count: 215
[9]
  Population Apoptotic (%): 27%
  Population Fragmented Nuclei (%): 13%
  Population Healthy Nuclei (%): 77%
  Population Hoechst High Intensity Objects (%): 5%
  Population Membrane Permeable-Phenotype (%): 1%
  Population Mitochondria Different-Phenotype (%): 31%
  Population Mitotic Cells (%): 72%
  Population Normal (%): 94%
  Population Pyknosed Nuclei (%): 8%
  Population Tubulin-Different-Phenotype (%): 33%
  Total Cell Count: 869
[10]
  Population Apoptotic (%): 48%
  Population Fragmented Nuclei (%): 9%
  Population Healthy Nuclei (%): 84%
  Population Membrane Permeable-Phenotype (%): 0%
  Population Mitochondria Different-Phenotype (%): 33%
  Population Mitotic Cells (%): 51%
  Population Pyknosed Nuclei (%): 6%
  Population Tubulin-Different-Phenotype (%): 21%
  Total Cell Count: 601
[11]
  Population Apoptotic (%): 75%
  Population Fragmented Nuclei (%): 29%
  Population Healthy Nuclei (%): 30%
  Population Hoechst High Intensity Objects (%): 52%
  Population Membrane Permeable-Phenotype (%): 0%
  Population Mitochondria Different-Phenotype (%): 88%
  Population Mitotic Cells (%): 24%
  Population Normal (%): 47%
  Population Pyknosed Nuclei (%): 40%
  Population Tubulin-Different-Phenotype (%): 58%
  Total Cell Count: 235
[12]
  Population Apoptotic (%): 61%
  Population Fragmented Nuclei (%): 31%
  Population Hoechst High Intensity Objects (%): 60%
  Population Mitochondria Different-Phenotype (%): 92%
  Population Mitotic Cells (%): 38%
  Population Normal (%): 40%
  Population Pyknosed Nuclei (%): 37%
  Population Tubulin-Different-Phenotype (%): 64%
  Total Cell Count: 205
